In ChEMBL document CHEMBL2321664, “L-Aminoacyl-triazine derivatives are isoform-selective PI3Kβ inhibitors that target non-conserved Asp862 of PI3Kβ” (ACS Med Chem Lett, 2013):

Legend:
[1] = target: T1, Phosphatidylinositol 4,5-bisphosphate 3-kinase catalytic subunit delta isoform (Homo sapiens, UniProt O00329); assay: Inhibition of PI3K-delta (unknown origin) assessed as decrease in ATP consumption using phosphatidylinositol bisphosphate and 10 uM ATP as substrate measured after 60 mins by luminescence assay
T1 sequence (O00329 whole entry): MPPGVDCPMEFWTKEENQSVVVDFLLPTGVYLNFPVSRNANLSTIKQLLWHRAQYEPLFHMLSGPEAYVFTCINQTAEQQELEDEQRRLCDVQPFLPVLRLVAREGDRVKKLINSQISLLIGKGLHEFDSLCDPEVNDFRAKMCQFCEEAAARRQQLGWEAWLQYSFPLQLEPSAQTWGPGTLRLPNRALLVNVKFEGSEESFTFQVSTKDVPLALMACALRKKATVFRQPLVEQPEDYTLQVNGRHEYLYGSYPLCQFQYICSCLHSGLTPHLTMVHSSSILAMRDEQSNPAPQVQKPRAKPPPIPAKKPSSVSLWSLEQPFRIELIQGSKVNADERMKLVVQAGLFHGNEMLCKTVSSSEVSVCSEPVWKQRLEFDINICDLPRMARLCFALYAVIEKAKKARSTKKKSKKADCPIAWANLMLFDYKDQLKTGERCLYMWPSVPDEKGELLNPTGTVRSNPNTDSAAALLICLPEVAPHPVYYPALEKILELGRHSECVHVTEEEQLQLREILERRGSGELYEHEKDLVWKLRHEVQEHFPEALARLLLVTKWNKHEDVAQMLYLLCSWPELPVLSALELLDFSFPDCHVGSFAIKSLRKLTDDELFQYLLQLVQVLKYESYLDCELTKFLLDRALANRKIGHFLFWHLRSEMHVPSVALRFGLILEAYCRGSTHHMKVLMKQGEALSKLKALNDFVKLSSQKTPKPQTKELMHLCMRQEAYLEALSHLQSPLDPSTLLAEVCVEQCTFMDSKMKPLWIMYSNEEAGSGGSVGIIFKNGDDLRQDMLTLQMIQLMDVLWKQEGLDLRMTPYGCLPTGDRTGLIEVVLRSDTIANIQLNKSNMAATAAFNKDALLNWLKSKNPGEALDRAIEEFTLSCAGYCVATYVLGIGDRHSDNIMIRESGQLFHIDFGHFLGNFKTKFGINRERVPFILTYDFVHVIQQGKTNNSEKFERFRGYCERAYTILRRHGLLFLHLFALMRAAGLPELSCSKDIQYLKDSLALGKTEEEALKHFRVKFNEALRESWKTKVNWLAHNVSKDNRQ

[2] = target: Phosphatidylinositol 4,5-bisphosphate 3-kinase catalytic subunit gamma isoform (Homo sapiens, UniProt P48736); assay: Inhibition of PI3K-gamma (unknown origin) assessed as decrease in ATP consumption using phosphatidylinositol bisphosphate and 10 uM ATP as substrate measured after 60 mins by luminescence assay
[3] = target: T2, Phosphatidylinositol 4,5-bisphosphate 3-kinase catalytic subunit beta isoform (Homo sapiens, UniProt P42338); assay: Inhibition of PI3K-beta (unknown origin) assessed as decrease in ATP consumption using phosphatidylinositol bisphosphate and 10 uM ATP as substrate measured after 60 mins by luminescence assay
[4] = target: Phosphatidylinositol 4,5-bisphosphate 3-kinase catalytic subunit alpha isoform (Homo sapiens, UniProt P42336); assay: Inhibition of PI3K-alpha (unknown origin) assessed as decrease in ATP consumption using phosphatidylinositol bisphosphate and 10 uM ATP as substrate measured after 60 mins by luminescence assay
[5] = target: Phosphatidylinositol 4,5-bisphosphate 3-kinase catalytic subunit beta isoform (Homo sapiens, UniProt P42338, D862Q); assay: Inhibition of recombinant PI3K-beta D862Q mutant (unknown origin) expressed in baculovirus infected Sf21 cells assessed as decrease in ATP consumption using phosphatidylinositol bisphosphate and 100 uM ATP as substrate measured after 60 mins by luminescence assay
How it was run: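 Kinase-Glo luminescent read-out of kinase activity with 100 μM ATP. Run alongside the wild-type PI3Kβ enzyme and the wild-type and reciprocal-mutant PI3Kα enzymes. IC50 values are means of at least two duplicate experiments.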

[6] = target: T2, Phosphatidylinositol 4,5-bisphosphate 3-kinase catalytic subunit beta isoform; assay: Inhibition of wild type PI3K-beta (unknown origin) assessed as decrease in ATP consumption using phosphatidylinositol bisphosphate and 100 uM ATP as substrate measured after 60 mins by luminescence assay
How it was run: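 Kinase-Glo read-out with 100 μM ATP, run alongside the D862Q mutant and the wild-type and reciprocal-mutant PI3Kα forms. IC50 is the mean of at least two duplicate experiments.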

[7] = target: RAC-alpha serine/threonine-protein kinase (Homo sapiens, UniProt P31749); assay: Inhibition of IGF-1 induced Akt phosphorylation in PTEN-deficient human MDA-MB-468 cells pretreated for 2 hrs before IGF1 induction measured after 15 mins by Western blot analysis; format: cell-based
Sequence of RAC-alpha serine/threonine-protein kinase (P31749 whole entry): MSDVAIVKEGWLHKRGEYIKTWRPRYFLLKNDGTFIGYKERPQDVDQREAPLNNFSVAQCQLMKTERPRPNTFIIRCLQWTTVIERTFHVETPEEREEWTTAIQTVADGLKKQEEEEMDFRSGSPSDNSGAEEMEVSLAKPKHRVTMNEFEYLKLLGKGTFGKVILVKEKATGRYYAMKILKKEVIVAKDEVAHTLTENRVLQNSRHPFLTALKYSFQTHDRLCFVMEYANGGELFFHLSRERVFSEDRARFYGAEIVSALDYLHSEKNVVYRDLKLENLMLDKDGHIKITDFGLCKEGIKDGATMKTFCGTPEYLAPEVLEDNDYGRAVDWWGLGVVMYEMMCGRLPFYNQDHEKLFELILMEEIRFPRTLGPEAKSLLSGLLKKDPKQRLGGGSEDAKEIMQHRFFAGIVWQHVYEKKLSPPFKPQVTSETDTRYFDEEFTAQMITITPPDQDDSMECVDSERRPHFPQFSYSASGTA

Sequence of Phosphatidylinositol 4,5-bisphosphate 3-kinase catalytic subunit beta isoform (Homo sapiens, UniProt P42338, D862Q) (P42338 whole entry D862Q, canonical isoform): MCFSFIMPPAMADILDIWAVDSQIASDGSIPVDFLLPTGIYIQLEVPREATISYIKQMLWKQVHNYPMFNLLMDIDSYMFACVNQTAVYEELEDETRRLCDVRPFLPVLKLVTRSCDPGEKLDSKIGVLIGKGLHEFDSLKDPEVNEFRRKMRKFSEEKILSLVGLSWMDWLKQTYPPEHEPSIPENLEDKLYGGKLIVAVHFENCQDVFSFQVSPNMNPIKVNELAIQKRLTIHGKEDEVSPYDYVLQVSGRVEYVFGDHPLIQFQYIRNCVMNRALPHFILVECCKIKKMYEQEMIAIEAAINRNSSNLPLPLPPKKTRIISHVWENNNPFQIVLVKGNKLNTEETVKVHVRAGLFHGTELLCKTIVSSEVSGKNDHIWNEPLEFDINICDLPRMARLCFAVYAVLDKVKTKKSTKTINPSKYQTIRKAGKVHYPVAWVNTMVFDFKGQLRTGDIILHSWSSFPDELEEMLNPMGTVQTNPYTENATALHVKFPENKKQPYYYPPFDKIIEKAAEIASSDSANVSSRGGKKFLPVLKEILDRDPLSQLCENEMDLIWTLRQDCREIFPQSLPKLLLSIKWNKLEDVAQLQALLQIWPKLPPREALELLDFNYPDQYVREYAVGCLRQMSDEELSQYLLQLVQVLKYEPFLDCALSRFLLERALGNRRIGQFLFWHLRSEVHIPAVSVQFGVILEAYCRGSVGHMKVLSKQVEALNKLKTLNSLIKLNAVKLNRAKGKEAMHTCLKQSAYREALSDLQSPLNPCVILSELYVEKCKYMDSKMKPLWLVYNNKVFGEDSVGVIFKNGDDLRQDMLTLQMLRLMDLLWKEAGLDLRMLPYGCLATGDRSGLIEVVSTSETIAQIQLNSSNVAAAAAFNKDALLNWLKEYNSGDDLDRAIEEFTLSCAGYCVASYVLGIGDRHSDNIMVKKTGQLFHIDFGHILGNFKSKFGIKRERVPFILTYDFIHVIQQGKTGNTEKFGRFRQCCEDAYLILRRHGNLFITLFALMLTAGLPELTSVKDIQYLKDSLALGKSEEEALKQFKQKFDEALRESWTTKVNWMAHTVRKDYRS
T2 sequence (P42338 whole entry, canonical isoform): as the sequence (P42338 whole entry D862Q, canonical isoform) above, with Q862D counted along it
Sequence of Phosphatidylinositol 4,5-bisphosphate 3-kinase catalytic subunit gamma isoform (P48736 whole entry, canonical isoform): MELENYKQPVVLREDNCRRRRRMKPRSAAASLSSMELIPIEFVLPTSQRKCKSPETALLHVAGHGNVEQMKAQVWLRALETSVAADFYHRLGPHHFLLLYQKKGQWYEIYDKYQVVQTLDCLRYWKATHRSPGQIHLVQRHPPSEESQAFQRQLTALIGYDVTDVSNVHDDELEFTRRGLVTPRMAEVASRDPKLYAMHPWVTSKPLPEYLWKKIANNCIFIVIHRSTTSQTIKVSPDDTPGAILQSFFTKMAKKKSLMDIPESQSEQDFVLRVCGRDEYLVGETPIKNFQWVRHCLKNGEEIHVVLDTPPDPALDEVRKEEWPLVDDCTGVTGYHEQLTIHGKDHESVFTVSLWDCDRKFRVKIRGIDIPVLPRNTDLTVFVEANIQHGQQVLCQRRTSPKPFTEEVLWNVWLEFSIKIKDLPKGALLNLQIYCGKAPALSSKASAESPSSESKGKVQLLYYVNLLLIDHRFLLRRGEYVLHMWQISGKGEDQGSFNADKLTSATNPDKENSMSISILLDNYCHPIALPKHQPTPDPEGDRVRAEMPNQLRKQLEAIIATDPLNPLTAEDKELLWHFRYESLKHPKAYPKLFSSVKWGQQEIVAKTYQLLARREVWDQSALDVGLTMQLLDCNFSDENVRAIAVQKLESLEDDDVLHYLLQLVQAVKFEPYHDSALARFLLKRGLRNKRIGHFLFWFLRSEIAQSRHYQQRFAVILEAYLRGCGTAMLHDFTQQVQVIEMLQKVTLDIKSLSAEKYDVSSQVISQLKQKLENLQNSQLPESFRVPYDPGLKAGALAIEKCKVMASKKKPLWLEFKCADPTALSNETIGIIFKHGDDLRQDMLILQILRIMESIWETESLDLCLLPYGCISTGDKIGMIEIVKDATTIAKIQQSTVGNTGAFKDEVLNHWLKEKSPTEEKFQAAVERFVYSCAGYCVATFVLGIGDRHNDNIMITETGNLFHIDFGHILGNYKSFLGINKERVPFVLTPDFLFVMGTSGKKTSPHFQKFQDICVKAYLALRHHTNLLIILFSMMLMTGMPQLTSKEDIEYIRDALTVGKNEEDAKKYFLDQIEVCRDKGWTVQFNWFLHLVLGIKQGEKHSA
Sequence of Phosphatidylinositol 4,5-bisphosphate 3-kinase catalytic subunit alpha isoform (P42336 whole entry, canonical isoform): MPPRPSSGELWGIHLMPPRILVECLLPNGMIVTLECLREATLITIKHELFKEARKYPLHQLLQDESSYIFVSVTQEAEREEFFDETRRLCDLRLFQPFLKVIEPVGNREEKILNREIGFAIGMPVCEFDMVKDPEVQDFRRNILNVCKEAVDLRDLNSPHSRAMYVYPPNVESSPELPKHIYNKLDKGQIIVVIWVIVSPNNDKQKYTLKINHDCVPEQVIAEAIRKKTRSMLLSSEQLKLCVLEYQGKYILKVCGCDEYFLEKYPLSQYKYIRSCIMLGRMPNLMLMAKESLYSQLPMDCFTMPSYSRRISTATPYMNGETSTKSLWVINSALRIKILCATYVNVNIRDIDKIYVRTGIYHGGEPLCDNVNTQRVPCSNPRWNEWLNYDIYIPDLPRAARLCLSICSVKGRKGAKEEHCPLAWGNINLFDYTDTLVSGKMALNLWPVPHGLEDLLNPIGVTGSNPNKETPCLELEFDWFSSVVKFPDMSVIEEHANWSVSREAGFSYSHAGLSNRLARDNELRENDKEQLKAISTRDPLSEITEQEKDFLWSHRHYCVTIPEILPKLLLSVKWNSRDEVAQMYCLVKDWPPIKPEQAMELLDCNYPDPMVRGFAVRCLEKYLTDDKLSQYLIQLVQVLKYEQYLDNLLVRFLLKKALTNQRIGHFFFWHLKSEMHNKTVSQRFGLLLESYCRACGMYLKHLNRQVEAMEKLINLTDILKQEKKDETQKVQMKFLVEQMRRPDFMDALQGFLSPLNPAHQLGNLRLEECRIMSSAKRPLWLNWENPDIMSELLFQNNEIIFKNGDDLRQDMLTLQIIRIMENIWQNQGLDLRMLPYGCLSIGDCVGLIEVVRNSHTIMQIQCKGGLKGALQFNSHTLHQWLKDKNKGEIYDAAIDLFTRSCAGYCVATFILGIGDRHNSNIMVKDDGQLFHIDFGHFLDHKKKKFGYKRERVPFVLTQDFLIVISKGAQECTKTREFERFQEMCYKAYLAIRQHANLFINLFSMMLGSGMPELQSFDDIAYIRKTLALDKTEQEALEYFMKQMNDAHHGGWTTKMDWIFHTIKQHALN

Structure (SMILES) | IC50 [1] | IC50 [2] | IC50 [3] | IC50 [4] | IC50 [5] | IC50 [6] | IC50 [7] | inhibition [7]
O=C([C@@H]1CCCN1)N1CCN(c2nc(N3CCOCC3)nc(-n3c(C(F)F)nc4ccccc43)n2)CC1 | 390 nM | > 10000 nM | 26 nM | 2200 nM | – | – | – | –
N[C@@H](Cc1ccc(O)cc1)C(=O)N1CCN(c2nc(N3CCOCC3)nc(-n3c(C(F)F)nc4ccccc43)n2)CC1 | 1200 nM | > 10000 nM | 220 nM | 3300 nM | – | – | – | –
N[C@H](Cc1ccccc1)C(=O)N1CCN(c2nc(N3CCOCC3)nc(-n3c(C(F)F)nc4ccccc43)n2)CC1 | 3600 nM | > 10000 nM | > 10000 nM | – | – | – | – | –
C[C@H](N)C(=O)N1CCN(c2nc(N3CCOCC3)nc(-n3c(C(F)F)nc4ccccc43)n2)CC1 | 490 nM | – | 31 nM | – | 890 nM | 62 nM | – | –
N[C@@H](Cc1ccccc1)C(=O)N1CCN(c2nc(N3CCOCC3)nc(-n3c(C(F)F)nc4ccccc43)n2)CC1 | 2200 nM | – | 63 nM | – | 6000 nM | 74 nM | < 10 nM | Dose-dependent effect
CC[C@H](C)[C@H](N)C(=O)N1CCN(c2nc(N3CCOCC3)nc(-n3c(C(F)F)nc4ccccc43)n2)CC1 | 1000 nM | > 10000 nM | 67 nM | – | 1400 nM | 140 nM | – | –
CN[C@@H](C)C(=O)N1CCN(c2nc(N3CCOCC3)nc(-n3c(C(F)F)nc4ccccc43)n2)CC1 | 290 nM | 8000 nM | 260 nM | 1500 nM | – | – | – | –
CC(=O)NCC(=O)N1CCN(c2nc(N3CCOCC3)nc(-n3c(C(F)F)nc4ccccc43)n2)CC1 | 26 nM | 380 nM | 54 nM | 42 nM | – | – | – | –

Further compounds by falling IC50 [1], results first:

IC50 [1] | IC50 [2] | IC50 [3] | IC50 [4] | Structure (SMILES) | IC50 [5] | IC50 [6] | IC50 [7] | inhibition [7]
670 nM | > 10000 nM | 50 nM | 2300 nM | NCCCC[C@H](N)C(=O)N1CCN(c2nc(N3CCOCC3)nc(-n3c(C(F)F)nc4ccccc43)n2)CC1 | – | – | – | –
330 nM | > 10000 nM | 2400 nM | 1600 nM | CN(C)CC(=O)N1CCN(c2nc(N3CCOCC3)nc(-n3c(C(F)F)nc4ccccc43)n2)CC1 | – | – | – | –
110 nM | 9900 nM | 35 nM | 1500 nM | NCC(=O)N1CCN(c2nc(N3CCOCC3)nc(-n3c(C(F)F)nc4ccccc43)n2)CC1 | – | – | – | –
70 nM | 2000 nM | 1000 nM | – | C[C@@H](N)C(=O)N1CCN(c2nc(N3CCOCC3)nc(-n3c(C(F)F)nc4ccccc43)n2)CC1 | – | – | – | –
58 nM | 3900 nM | 98 nM | 720 nM | NCCC(=O)N1CCN(c2nc(N3CCOCC3)nc(-n3c(C(F)F)nc4ccccc43)n2)CC1 | – | – | – | –
